The test system of data set [1] is Salmonella typhimurium. In words: Antimicrobial activity against sseG gene-deficient Salmonella enterica Typhimurium 14028 infected in RAW 264.7 cells assessed as growth inhibition at 200 uM after 2 to 16 hrs postinfection by flow cytometry relative to untreated control. Type of data set: functional, Salmonella enterica subsp. enterica serovar Typhimurium. For orientation: A flow cytometer gives signals particle by particle.

The test system of data set [2] is RAW264.7. Put plainly: Induction of apoptosis in mouse RAW264.7 cells assessed as necrotic cells at 200 uM after 16 hrs using annexin V-propidium iodide staining by flow cytometry. Type of data set: cell-based. To be noted: raw264.7, 16 h. An outline of the steps:
(§1)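 RAW264.7 cells kept 16 h with or without compound in DMSO. Cells stained with annexin V-FITC plus propidium iodide and analysed by flow cytometry. Populations given as percent of all cells counted, with standard deviations.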

The subject of data set [3] is RAW264.7. Put plainly: Induction of apoptosis in mouse RAW264.7 cells assessed as early apoptotic cells at 200 uM after 16 hrs using annexin V-propidium iodide staining by flow cytometry. In kind it is cell-based. The conditions noted are these: raw264.7, 16 h. The method in brief: as §1
For data set [4], the system named is Salmonella typhimurium. In words: bacteriostatic activity against Salmonella enterica Typhimurium 14028 infected in RAW 264.7 cells assessed as decrease intracellular bacteria at 200 uM after 16 hrs postinfection by GFP-based fluorescent reduction assay. In kind it is functional, organism-based. To be noted: Salmonella enterica subsp. enterica serovar Typhimurium.

Data set [5] relates to Salmonella typhimurium. Put plainly: Antimicrobial activity against ssaV gene-deficient Salmonella enterica Typhimurium 14028 infected in RAW 264.7 cells assessed as growth inhibition at 200 uM after 2 to 16 hrs postinfection by flow cytometry relative to untreated control. Type of data set: functional, organism-based. The conditions noted are these: Salmonella enterica subsp. enterica serovar Typhimurium.

Data set [6] concerns Salmonella typhimurium. Put plainly: Antimicrobial activity against Salmonella enterica Typhimurium 14028 infected in RAW 264.7 cells assessed as decrease in TNF-alpha secretion from infected cells at 200 Um after 16 hrs postinfection by ELISA relative to untreated control. The conditions noted are these: Salmonella enterica subsp. enterica serovar Typhimurium. Type of data set: functional, organism-based.

Data set [7] deals with Salmonella typhimurium. In words: Antimicrobial activity against Salmonella enterica Typhimurium 14028 infected in RAW 264.7 cells assessed as growth inhibition at 200 uM treated 3 hr before infection measured after 16 hrs of postinfection by flow cytometry. In kind it is functional, organism-based. To be noted: Salmonella enterica subsp. enterica serovar Typhimurium.
The subject of data set [8] is Salmonella typhimurium. In words: Antimicrobial activity against Salmonella enterica Typhimurium 14028 infected in RAW 264.7 cells assessed as decrease in bacterial growth yield at 200 uM after 16 hrs postinfection by flow cytometry in presence of 10 ug/ml of intracellular replication inhibitor tetracycline. Type of data set: functional, organism-based. To be noted: Salmonella enterica subsp. enterica serovar Typhimurium.

For data set [9], the system named is Salmonella typhimurium. Put plainly: Antimicrobial activity against Salmonella enterica Typhimurium 14028 infected in RAW 264.7 cells assessed as growth inhibition at 200 uM treated 4 hr postinfection measured after 16 hrs of postinfection by flow cytometry. Type of data set: functional, organism-based. To be noted: Salmonella enterica subsp. enterica serovar Typhimurium.

The subject of data set [10] is Salmonella typhimurium. Put plainly: Antimicrobial activity against sifA gene-deficient Salmonella enterica Typhimurium 14028 infected in RAW 264.7 cells assessed as growth inhibition at 200 uM after 2 to 16 hrs postinfection by flow cytometry relative to untreated control. Type of data set: functional, organism-based. The conditions noted are these: Salmonella enterica subsp. enterica serovar Typhimurium.

In data set [11] the test system is RAW264.7. Put plainly: Induction of apoptosis in mouse RAW264.7 cells assessed as late apoptotic cells at 200 uM after 16 hrs using annexin V-propidium iodide staining by flow cytometry. In kind it is cell-based. The conditions noted are these: raw264.7, 16 h. The method in brief:
as §1

Data set [12] has as its system Salmonella typhimurium. In words: Antimicrobial activity against Salmonella enterica Typhimurium 14028 infected in RAW 264.7 cells assessed as growth inhibition at 200 uM treated 6 hr postinfection measured after 16 hrs of postinfection by flow cytometry. Type of data set: functional, organism-based. The conditions noted are these: Salmonella enterica subsp. enterica serovar Typhimurium.

For data set [13], the system named is Salmonella typhimurium. Put plainly: Antimicrobial activity against Salmonella enterica Typhimurium 14028 infected in RAW 264.7 cells assessed as inhibition of inducible nitric oxide synthase expression in infected cells at 200 uM by Immunoblotting relative to untreated control. To be noted: Salmonella enterica subsp. enterica serovar Typhimurium. Type of data set: functional, organism-based. For orientation: Immunoblotting shows a protein as a band on a membrane.

The subject of data set [14] is Salmonella typhimurium. In words: Antimicrobial activity against Salmonella enterica Typhimurium 14028 infected in RAW 264.7 cells assessed as decrease in IL-6 secretion from infected cells at 200 uM after 16 hrs postinfection by ELISA relative to untreated control. Type of data set: functional, organism-based. The conditions noted are these: Salmonella enterica subsp. enterica serovar Typhimurium.

Data set [15] relates to Salmonella typhimurium. Put plainly: Antimicrobial activity against Salmonella enterica Typhimurium 14028 infected in RAW 264.7 cells assessed as decrease in segregation of plasmid at 200 uM. Type of data set: functional, organism-based. The conditions noted are these: Salmonella enterica subsp. enterica serovar Typhimurium.
Data set [16] deals with Salmonella typhimurium. Put plainly: Antimicrobial activity against Salmonella enterica Typhimurium 14028 infected in RAW 264.7 cells assessed as delayed degradation of IkappaB-alpha in infected cells at 200 uM after 20 mins postinfection by Immunoblotting relative to untreated control. In kind it is functional, organism-based. To be noted: Salmonella enterica subsp. enterica serovar Typhimurium.

For data set [17], the system named is Salmonella typhimurium. In words: Bacteriostatic activity against Salmonella enterica Typhimurium 14028 infected in RAW 264.7 cells assessed as decrease in bacterial growth yield at 200 uM after 16 hrs postinfection by flow cytometry. Type of data set: functional, organism-based. To be noted: Salmonella enterica subsp. enterica serovar Typhimurium.
The test system of data set [18] is Salmonella typhimurium. Put plainly: Antimicrobial activity against sseF gene-deficient Salmonella enterica Typhimurium 14028 infected in RAW 264.7 cells assessed as growth inhibition at 200 uM after 2 to 16 hrs postinfection by viable counting relative to untreated control.
Data set [19] concerns Salmonella typhimurium. Put plainly: Antimicrobial activity against Salmonella enterica Typhimurium 14028 infected in RAW 264.7 cells assessed as delayed degradation of IkappaB-alpha in infected cells at 200 uM after 40 mins postinfection by Immunoblotting relative to untreated control. In kind it is functional, organism-based. The conditions noted are these: Salmonella enterica subsp. enterica serovar Typhimurium.

Data set [20] has as its system RAW264.7. In words: Cytotoxicity against mouse RAW264.7 cells at 200 uM by LDH release assay. Type of data set: cell-based. To be noted: raw264.7, 200 µM. On the technique in general: Release of lactate dehydrogenase indicates damage to the cell membrane.
For data set [21], the system named is RAW264.7. In words: Cytotoxicity against mouse RAW264.7 cells assessed as change vacuolar pH at 200 uM using acridine orange stain by fluorescent microscope. In kind it is cell-based. To be noted: raw264.7, 200 µM. An outline of the steps:
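RAW264.7 cells treated with compound, then stained with acridine orange, whose fluorescence shifts upon protonation. Intravacuolar orange staining scored by fluorescence microscopy as acidified vacuoles.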

In data set [22] the test system is RAW264.7. In words: Induction of apoptosis in mouse RAW264.7 cells assessed as necrotic cells at 100 nM after 16 hrs using annexin V-propidium iodide staining by flow cytometry. Type of data set: cell-based. To be noted: raw264.7, 16 h, 0.1 µM. An outline of the steps: (§2)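 RAW264.7 cells cultured with compound for 16 h, DMSO as control. Cells stained with annexin V-FITC plus propidium iodide and analysed by flow cytometry. Populations given as percentages of all cells counted, with standard deviations.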

Data set [23] concerns RAW264.7. Put plainly: Induction of apoptosis in mouse RAW264.7 cells assessed as early apoptotic cells at 100 nM after 16 hrs using annexin V-propidium iodide staining by flow cytometry. Type of data set: cell-based. The conditions noted are these: raw264.7, 16 h, 0.1 µM. An outline of the steps: as §2
The test system of data set [24] is RAW264.7. Put plainly: Induction of apoptosis in mouse RAW264.7 cells assessed as late apoptotic cells at 100 nM after 16 hrs using annexin V-propidium iodide staining by flow cytometry. In kind it is cell-based. To be noted: raw264.7, 16 h, 0.1 µM. An outline of the steps: as §2
Data set [25] has as its system RAW264.7. Put plainly: Cytotoxicity against mouse RAW264.7 cells at 100 nM by LDH release assay. In kind it is cell-based. To be noted: raw264.7, 0.1 µM. The method in brief: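 RAW264.7 cells cultured with compound for 16 h. LDH released into the culture medium measured chromogenically with a cytotoxicity detection kit. Triplicates, repeated at least twice; paired t test.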

In data set [26] the test system is Salmonella typhimurium. In words: Antimicrobial activity against Salmonella enterica Typhimurium 14028 infected in RAW 264.7 cells assessed as inhibition of bacterial replication at 100 nM treated 30 mins before infection measured after 2 to 16 hrs postinfection by flow cytometry. The conditions noted are these: Salmonella enterica subsp. enterica serovar Typhimurium. In kind it is functional, organism-based.

Data set [27] concerns Salmonella typhimurium. In words: Antimicrobial activity against Salmonella enterica Typhimurium 14028 infected in RAW 264.7 cells assessed as […] nitric oxide production in infected cells at 100 nM. Type of data set: functional, organism-based. The conditions noted are these: Salmonella enterica subsp. enterica serovar Typhimurium. The method in brief: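 Nonactivated RAW264.7 cells infected with opsonized (10% preimmune BALB/c serum, 30 min, 37°C) noninvasive-grown S. Typhimurium 14028 at MOI 10; cells pretreated 30 min before infection, then fresh medium. 1 h infection, 45 min gentamicin 50 μg/ml, then 10 μg/ml maintenance. NO measured as nitrite in medium by Griess reagent, OD 525 nm against sodium nitrite standards.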

Data set [28] deals with Salmonella typhimurium. In words: Bactericidal activity against Salmonella enterica Typhimurium 14028 infected in RAW 264.7 cells assessed as decrease in bacterial growth yield at 100 nM after 16 hrs postinfection by flow cytometry in presence of 10 ug/ml of intracellular replication inhibitor tetracycline. In kind it is functional, organism-based. The conditions noted are these: Salmonella enterica subsp. enterica serovar Typhimurium.

Activity calls are given as the source filed them. No cut-off for these calls is given here.

`COc1ccc2[nH]c([S+]([O-])Cc3ncc(C)c(OC)c3C)nc2c1` (stereo not drawn) [OMEPRAZOLE]: the “fold change (FC)” value in data set [1] and in data set [18] was 2 in each case. In addition, the Activity was 0.1% in data set [2], 25.3% in data set [3], 15.8% in data set [11] and “Non-toxic” in data set [20]. In addition, the outcome in data set [4], in [7], in data set [9], in data set [12], in [15] and in data set [17] was Active. For the same molecule, the outcome in [5], in data set [6], in data set [8], in [10], in data set [13] and in data set [14] was inactive. In addition, the result in data set [16] and in data set [19] was inactive.

`CO/C1=C\C(C)=C\[C@@H](C)[C@@H](O)[C@@H](C)C/C(C)=C/C=C/[C@H](OC)[C@@H]([C@@H](C)[C@@H](O)[C@H](C)[C@@]2(O)C[C@@H](O)[C@H](C)[C@@H](C(C)C)O2)OC1=O` [BAFILOMYCIN A1]: the Activity entry in data set [21] is “Toxic”; in data set [22] it was 0.4%; in data set [23] it was 29.2%; in data set [24], 31.5%; in data set [25], “Toxic”. In addition, the outcome in data set [26], in data set [27] and in [28] was Active.

The values above are taken from ChEMBL document CHEMBL1649444, “Omeprazole antagonizes virulence and inflammation in Salmonella enterica-infected RAW264.7 cells” (Antimicrob Agents Chemother, 2009).
